According to PMC4515944 (Planta medica, 2015):
In brackets after ≈: the same amount, converted by molar mass. Like-named read-outs stand apart in the source and are kept apart here.

How the values were obtained:
[1] = target: Collagenase type V from Clostridium histolyticum; assay: Collagenase inhibition assay; type: biochemical; settings: for IC50: incubation 37°C 10 min, reaction monitored 30 min; for inhibition rate: initial concentration 50 μg/mL
In short: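 Clostridium histolyticum collagenase (100 μg/mL initial) in 10 mM Tris-HCl pH 7.3 preincubated 10 min with test compound (1% DMSO final). MCA-Pro-Leu-Ala-Nva-DNP-Dap-Ala-Arg-NH2 (55.55 μg/mL initial) then added. Fluorescence ex 320/em 400 nm read at endpoint, or every 5 min over 30 min for AUC. Serial dilutions in triplicate, blank per concentration, % inhibition versus buffer control. Km by Lineweaver-Burk, substrate 4.17–166.67 μg/mL initial.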

collagenase = settings: cited from earlier work

For CC(C)C[C@H](NP(=O)(O)O[C@@H]1O[C@@H](C)[C@H](O)[C@@H](O)[C@H]1O)C(=O)N[C@@H](Cc1c[nH]c2ccccc12)C(=O)O [phosphoramidon], the “IC50, kinetic reading mode (AUC)” value ([1]; AUC 0-30 min, n=3) was 11.95 μg/mL ± 1.28, the “IC50, endpoint reading mode” value ([1]; endpoint reading at 30 min, n=3) was 11.07 μg/mL ± 0.95 and the IC50 ([1]; mean ± SD (n=3)) was 18.8 ± 1.6 µM. The inhibition rate ([1]; reaction temperature 30°C) was 53.4%, the inhibition rate ([1]; reaction temperature 37°C) was 53.4% and the inhibition rate ([1]; room temperature (RT)) was 49.1%.
COC1=C(NCC(=O)O)C[C@@](O)(CO)C/C1=N\[C@@H](CO)C(=O)O [shinorine] showed an IC50 ([1]; final concentration) of 34.42 µg/mL and an IC50 ([1]; mean ± SD (n=3)) of 104 ± 3.7 µM.
COC1=C(NCC(=O)O)CC(O)(CO)CC1=N (stereo not shown) [palythine] gave an IC50 ([1]; final concentration) of 38.82 µg/mL and an IC50 ([1]; mean ± SD (n=3)) of 159 ± 3.2 µM.
In the case of COC1=C(NCC(=O)O)CC(O)(CO)CC1=N[C@H](C(=O)O)[C@@H](C)O (stereo partly shown) [porphyra], the IC50 ([1]; final concentration) is reported as 37.73 µg/mL and the IC50 ([1]; mean ± SD (n=3)) is reported as 106 ± 2.3 µM.
In the case of c1cnc2c(c1)ccc1cccnc12 [1,10-phenanthroline], the “IC50 described in literature” value (collagenase; ref [16]) is given as 70.4 µg/mL (≈ 391 µM), the IC50 ([1]; final concentration) is given as 42.86 µg/mL and the IC50 ([1]; mean ± SD (n=3)) is given as 238 ± 3.4 µM.
With “MCA-Pro-Leu-Ala-Nva-DNP-Dap-Ala-Arg-NH2 [MMP-2 fluorogenic substrate]” the “maximum velocity (Vmax)” value ([1]; Lineweaver Burk plot, enzyme 100 μg/mL (initial)) was 212.76 µmol/min, the Km ([1]; read-out: Km (final), Lineweaver Burk plot, final concentration) was 12.9 µM and the Km ([1]; read-out: Michaelis Menten constant (Km), Lineweaver Burk plot, enzyme 100 μg/mL (initial), initial substrate concentration) was 51.7 µM.
For O=C(O[C@@H]1Cc2c(O)cc(O)cc2O[C@@H]1c1cc(O)c(O)c(O)c1)c1cc(O)c(O)c(O)c1 [epigallocatechingallate], the IC50 (collagenase; ref [15]) is listed as 114 µg/mL (≈ 249 µM).
